Drawing on ChEMBL document CHEMBL3352503, “An investigation of in vitro cytotoxicity and apoptotic potential of aromatic diselenides” (Bioorg Med Chem Lett, 2014), this text covers IC50, Activity and inhibition for 13 compounds.

The source made the active and inactive calls. No cut-off for these calls is given here.

A short description of assay [1]: Cytotoxicity against human OVCAR5 cells after 48 hrs by MTT assay. The class given is functional, cell-based. As to conditions: OVCAR-5, 48 h. In general terms: Tetrazolium dyes change colour on reduction, which living cells bring about.
A short description of assay [2]: Cytotoxicity against human HL60 cells after 48 hrs by MTT assay. Format: functional, cell-based. To be noted: HL-60, 48 h. A digest of the protocol: (§1)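 Cells grown at 37°C, 5% CO2 with 10% heat-inactivated FBS, penicillin, streptomycin and L-glutamine: HL-60 (suspension) in RPMI-1640, PC-3 in MEM. Seeded 6000 cells/well, exposed 48 h to a range of concentrations (DMSO vehicle, final below 1%). MTT (2.5 mg/mL) added for 4 h, formazan dissolved in DMSO, OD at 540 nm (ref. 620 nm); growth vs untreated cells.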

A short description of assay [3]: Cytotoxicity against human PC3 cells after 48 hrs by MTT assay. The class given is functional, cell-based. To be noted: PC-3, 48 h. In outline:
as §1

A short description of assay [4]: Cytotoxicity against human 786-O cells after 48 hrs by MTT assay. The class given is functional, cell-based. To be noted: 786-0, 48 h.
A further assay relates to HT-29. Nature of the assay: Cytotoxicity against human HT-29 cells after 48 hrs by MTT assay. To be noted: HT-29, 48 h. The class given is functional, cell-based.
Assay [5] is described as follows: Cell cycle arrest in human HL60 cells assessed as accumulation at S phase at 10 uM after 24 hrs by propidium iodide staining-based flow cytometry (reference value: 46.82%). Format: functional. To be noted: HL-60.
Assay [6] is described as follows: Cell cycle arrest in human HL60 cells assessed as accumulation at G1 phase at 10 uM after 24 hrs by propidium iodide staining-based flow cytometry (reference value: 50.80%). The class given is functional. As to conditions: HL-60. (In flow cytometry, cells or beads pass a laser one at a time.)
In assay [7] the test system is HL-60. Nature of the assay: Induction of apoptosis in human HL60 cells assessed as loss of mitochondrial membrane potential at 10 uM after 24 hrs by Rhodamine-123 staining-based flow cytometric analysis (reference value: 6%). Format: functional.
Assay [8] has as its system HL-60. Nature of the assay: Cytotoxicity against human HL60 cells by MTT assay. As to conditions: TDE = time-dependent effect. Format: functional, cell-based. In outline: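 Cells grown in RPMI-1640 with 10% heat-inactivated FBS at 37 °C, 5% CO₂, seeded at 6000 cells/well and exposed to test material for 48 hr. DMSO vehicle kept below 1% final. MTT (2.5 mg/mL) added for 4 hr, formazan dissolved in DMSO, OD read at 540 nm (reference 620 nm). Growth calculated as treated vs untreated absorbance.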

Assay [9] has as its system HL-60. Nature of the assay: Induction of apoptosis in human HL60 cells assessed as chromatin condensation at 20 to 30 uM after 24 hrs by fluorescent microscopy. Format: functional, cell-based.
Assay [10] has as its system HL-60. Nature of the assay: Induction of apoptosis in human HL60 cells assessed as loss of mitochondrial membrane potential at 20 uM after 24 hrs by Rhodamine-123 staining-based flow cytometric analysis (reference value: 6%). The class given is functional.
The nature of assay [11]: Cell cycle arrest in human HL60 cells assessed as accumulation at G1 phase at 30 uM after 24 hrs by propidium iodide staining-based flow cytometry (reference value: 50.80%). Format: functional. As to conditions: HL-60.
A short description of assay [12]: Cell cycle arrest in human HL60 cells assessed as accumulation at G1 phase at 20 uM after 24 hrs by propidium iodide staining-based flow cytometry (reference value: 50.80%). Format: functional. As to conditions: HL-60.
Assay [13] concerns HL-60. As to the kind of experiment: Induction of apoptosis in human HL60 cells at 30 uM after 24 hrs by propidium iodide staining-based flow cytometry (reference value: 1.49%). The class given is functional.
Assay [14] is described as follows: Cell cycle arrest in human HL60 cells assessed as accumulation at G2 phase at 10 uM after 24 hrs by propidium iodide staining-based flow cytometry (reference value: 2.39%). Format: functional. To be noted: HL-60.
In assay [15] the test system is HL-60. Nature of the assay: Induction of apoptosis in human HL60 cells assessed as nuclear fragmentation at 20 to 30 uM after 24 hrs by fluorescent microscopy. Format: functional, cell-based.
Assay [16] has as its system HL-60. Nature of the assay: Induction of apoptosis in human HL60 cells assessed as loss of mitochondrial membrane potential after 24 hrs by Rhodamine-123 staining-based flow cytometric analysis. The class given is functional, cell-based.
The nature of assay [17]: Cell cycle arrest in human HL60 cells assessed as accumulation at S phase at 30 uM after 24 hrs by propidium iodide staining-based flow cytometry (reference value: 46.82%). The class given is functional. As to conditions: HL-60.
The subject of assay [18] is HL-60. As to the kind of experiment: Induction of apoptosis in human HL60 cells at 10 uM after 24 hrs by propidium iodide staining-based flow cytometry (reference value: 1.49%). Format: functional.
Assay [19] in a line: Cell cycle arrest in human HL60 cells assessed as accumulation at S phase at 20 uM after 24 hrs by propidium iodide staining-based flow cytometry (reference value: 46.82%). The class given is functional. To be noted: HL-60.
Assay [20] can be described thus: Cell cycle arrest in human HL60 cells assessed as accumulation at G2 phase at 20 uM after 24 hrs by propidium iodide staining-based flow cytometry (reference value: 2.39%). Format: functional. As to conditions: HL-60.
The nature of assay [21]: Cell cycle arrest in human HL60 cells assessed as accumulation at G2 phase at 30 uM after 24 hrs by propidium iodide staining-based flow cytometry (reference value: 2.39%). To be noted: HL-60. Format: functional.
Assay [22] relates to HL-60. Nature of the assay: Induction of apoptosis in human HL60 cells assessed as membrane blebbing at 20 to 30 uM after 24 hrs by fluorescent microscopy. The class given is functional, cell-based.
The subject of assay [23] is HL-60. Nature of the assay: Induction of apoptosis in human HL60 cells assessed as loss of mitochondrial membrane potential at 30 uM after 24 hrs by Rhodamine-123 staining-based flow cytometric analysis (reference value: 6%). Format: functional.
The test system of assay [24] is HL-60. As to the kind of experiment: Induction of apoptosis in human HL60 cells at 20 uM after 24 hrs by propidium iodide staining-based flow cytometry (reference value: 1.49%). Format: functional.

For `Cc1cc(C)cc([Se][Se]c2cc(C)cc(C)c2)c1`, the IC50 (commonly the concentration needed to halve the response being measured) came to 34 µM in assay [1]; 23 µM in [2]; 30 µM in assay [3]; 33 µM in assay [4]; 36 µM in the assay with HT-29.
As to `Oc1ccccc1[Se][Se]c1ccccc1O`, the IC50 was determined as 21 µM in assay [1], 14 µM in assay [2], 25 µM in assay [3] and 23 µM in the assay on HT-29.
For `CCc1ccccc1[Se][Se]c1ccccc1CC`, the IC50 in assay [1] came to 38 µM; in [2], 28 µM; in [3] it was 43 µM; in assay [4], 42 µM; with HT-29, 56 µM.
In the same order, the values of `COc1ccc([Se][Se]c2ccc(OC)cc2)cc1` are 26 µM, 12 µM, 27 µM, 28 µM and 24 µM.
Regarding `Cc1cccc(C)c1[Se][Se]c1c(C)cccc1C`, the IC50 was found to be 39 µM in assay [1]; 27 µM in [2]; 33 µM in assay [3]; 40 µM in [4]; 35 µM with HT-29.
On to `c1ccc([Se][Se]c2ccccc2)cc1`, for which the IC50 in assay [1] amounted to 38 µM; in [2] it was 32 µM; in assay [3] it was 42 µM; in assay [4], 38 µM; with HT-29, 31 µM.
As for `Cc1ccc([Se][Se]c2ccc(C)cc2)cc1`, the IC50 worked out at 31 µM in assay [1]; 33 µM in [2]; 29 µM in assay [3]; 29 µM in assay [4]; 37 µM with HT-29.
For `OCc1ccc([Se][Se]c2ccc(CO)cc2)cc1`, the IC50 turned out to be 24 µM in [1]; 11 µM in assay [2]; 26 µM in assay [3]; 30 µM in [4]; 27 µM in the assay with HT-29.
Taken in the same sequence, the figures for `c1ccc2c([Se][Se]c3cccc4ccccc34)cccc2c1` were 25 µM, 16 µM, 40 µM, 32 µM and 34 µM.
As to `Oc1ccc([Se][Se]c2ccc(O)cc2)cc1`, the concentration for half-maximal inhibition (IC50) in assay [1] was determined as 27 µM; in assay [2], 13 µM; in assay [3], 29 µM; in assay [4], 33 µM; with HT-29, 37 µM.
With `c1ccc([Se][Se]c2ccccn2)nc1`, the IC50 in assay [1] was 27 µM; in [2] it was 28 µM; in assay [3] it was 26 µM; in [4], 29 µM; in the assay on HT-29 it was 30 µM.
With `FC(F)(F)c1cc([Se][Se]c2cc(C(F)(F)F)cc(C(F)(F)F)c2)cc(C(F)(F)F)c1`, the IC50 in [1] was 20 µM; in [2] it was 8 µM; in assay [3], 13 µM; in [4], 24 µM; with HT-29, 21 µM. Moreover, the Activity was 48.4% in assay [5]; 49.7% in assay [6]; 11% in the assay with HL-60 [7]; 20% with HL-60 [10]; 46.1% in assay [11]; 50.8% in assay [12]. Further, the Activity in the assay on HL-60 [13] is 23.94%; in assay [14], 1.93%; in the assay on HL-60 [16] it was “Dose-dependent effect”; in assay [17], 53.9%; in the assay with HL-60 [18], 2.45%; in assay [19], 45.5%. In addition, the Activity in assay [20] is 3.78%; in assay [21], 0%; in the assay on HL-60 [23] it was 58%; in the assay on HL-60 [24] it was 5.65%. For the same compound, in the assay on HL-60 [8], the inhibition result was “tde”. Further, the outcome with HL-60 [9], in the assay with HL-60 [15] and with HL-60 [22] was Active.
Turning to `OCc1ccccc1[Se][Se]c1ccccc1CO`, the IC50 in assay [1] came to 16 µM; in assay [2], 14 µM; in [3], 28 µM; in assay [4], 27 µM; in the assay on HT-29, 25 µM.
